Molecules are shown by their SMILES.

Common to all, as to assay type: functional, cell-based
Assay [1] has as its target P2Y purinoceptor 1 (Rattus norvegicus, UniProt P49651). As to the kind of experiment: Activity against rat P2Y1-GFP transfected in HEK293 cells by intracellular calcium increase. The method in brief:
(§1)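 HEK 293 cells stably expressing rat P2Y1-GFP or P2Y2-GFP (C-terminal GFP), transfected with DOTAP and selected with 1 mg/mL G418. Grown in DMEM/Ham's F12 with 10% FCS on PLL coverslips and measured after 3 days. Loaded with 2 µM Fura-2/AM for 30 min, then superfused with NaHBS at 37 °C with agonist for 1 min. Single-cell 340/380 nm ratio; mean ± SD, ≥50 cells.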
In general terms: Calcium flux is commonly read through the fluorescence of an indicator in the cells.

The target of assay [2] is P2Y purinoceptor 1 (Homo sapiens, UniProt P47900). As to the kind of experiment: Activity against human P2Y1-GFP expressed in 1321N1 cells by intracellular calcium increase. The method in brief: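 hP2Y1-GFP (C-terminal tag) stably transfected into 1321N1 cells, which lack endogenous P2Y receptors; selected with 1 mg/mL G418. Cells grown in DMEM with 5% FCS under 10% CO2 at 37 °C on PLL-coated coverslips. Loaded with 2 µM Fura-2/AM for 30 min in NaHBS pH 7.4, then superfused at 37 °C with agonist for 1 min. Read-out is single-cell 340/380 nm fluorescence ratio; mean ± SD from ≥50 cells.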

For a further assay, the target named is P2Y purinoceptor 2 (Rattus norvegicus, UniProt P41232). As to the kind of experiment: Activity against rat P2Y2-GFP transfected in HEK293 cells by intracellular calcium increase. The method in brief:
as §1

Chain of P2Y purinoceptor 2 (P41232 whole entry): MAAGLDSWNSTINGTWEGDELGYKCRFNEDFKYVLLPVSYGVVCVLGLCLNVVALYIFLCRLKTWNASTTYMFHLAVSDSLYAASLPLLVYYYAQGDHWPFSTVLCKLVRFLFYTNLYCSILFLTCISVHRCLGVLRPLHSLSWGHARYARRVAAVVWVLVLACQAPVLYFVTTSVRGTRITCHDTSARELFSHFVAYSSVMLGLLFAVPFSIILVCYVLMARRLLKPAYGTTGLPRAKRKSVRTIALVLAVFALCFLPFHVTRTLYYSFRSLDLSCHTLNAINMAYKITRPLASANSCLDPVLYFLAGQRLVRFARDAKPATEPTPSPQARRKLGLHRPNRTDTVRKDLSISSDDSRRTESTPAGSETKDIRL
Chain of P2Y purinoceptor 1 (Rattus norvegicus, UniProt P49651) (P49651 whole entry, the tested form may be a part): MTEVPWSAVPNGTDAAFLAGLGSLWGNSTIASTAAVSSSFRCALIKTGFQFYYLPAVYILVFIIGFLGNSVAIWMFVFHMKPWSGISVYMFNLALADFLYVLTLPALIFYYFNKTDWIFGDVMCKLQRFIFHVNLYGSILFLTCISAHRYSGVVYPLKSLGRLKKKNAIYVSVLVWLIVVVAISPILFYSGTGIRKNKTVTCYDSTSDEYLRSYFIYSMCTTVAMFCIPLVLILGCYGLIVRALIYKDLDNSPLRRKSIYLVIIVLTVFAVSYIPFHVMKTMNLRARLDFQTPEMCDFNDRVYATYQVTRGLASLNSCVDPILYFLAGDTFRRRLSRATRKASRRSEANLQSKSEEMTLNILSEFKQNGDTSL
Chain of P2Y purinoceptor 1 (Homo sapiens, UniProt P47900) (P47900 whole entry, the tested form may be a part): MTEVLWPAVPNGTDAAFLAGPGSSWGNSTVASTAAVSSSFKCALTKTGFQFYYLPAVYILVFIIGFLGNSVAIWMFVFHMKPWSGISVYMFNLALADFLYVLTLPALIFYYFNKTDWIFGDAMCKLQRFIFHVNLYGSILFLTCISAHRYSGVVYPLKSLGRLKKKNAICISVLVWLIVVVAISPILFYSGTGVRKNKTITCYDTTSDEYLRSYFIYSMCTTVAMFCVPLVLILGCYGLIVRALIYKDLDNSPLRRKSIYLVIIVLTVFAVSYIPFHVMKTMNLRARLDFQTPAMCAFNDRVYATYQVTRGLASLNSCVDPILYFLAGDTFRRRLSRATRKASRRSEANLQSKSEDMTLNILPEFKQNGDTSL

What is called EC50 is the concentration at which the effect is half-maximal. `BP(=O)(OP(=O)(O)OC[C@H]1O[C@@H](n2cnc3c(N)ncnc32)[C@H](O)[C@@H]1O)OP(=O)(O)OC[C@H]1O[C@@H](n2cnc3c(N)ncnc32)[C@H](O)[C@@H]1O.CCCCN(CCCC)CCCC.CCCCN(CCCC)CCCC.CCCCN(CCCC)CCCC`: the EC50 at P2Y purinoceptor 1 [1] came out at 900 nM.

For `BP(=O)(OP(=O)(O)OC[C@H]1O[C@@H](n2ccc(=O)[nH]c2=O)[C@H](O)[C@@H]1O)OP(=O)(O)OC[C@H]1O[C@@H](n2ccc(=O)[nH]c2=O)[C@H](O)[C@@H]1O.CCCCN(CCCC)CCCC.CCCCN(CCCC)CCCC.CCCCN(CCCC)CCCC`, the values for the EC50 on P2Y purinoceptor 1 [2] and on P2Y purinoceptor 2 (hek293) were 800 nM and “Not Active”, respectively.

As for `BP(=O)(OP(=O)(O)OP(=O)(O)OC[C@H]1O[C@@H](n2cnc3c(N)ncnc32)[C@H](O)[C@@H]1O)OP(=O)(O)OP(=O)(O)OC[C@H]1O[C@@H](n2cnc3c(N)ncnc32)[C@H](O)[C@@H]1O.CCCCN(CCCC)CCCC.CCCCN(CCCC)CCCC.CCCCN(CCCC)CCCC.CCCCN(CCCC)CCCC.CCCCN(CCCC)CCCC`, the EC50 on P2Y purinoceptor 1 [1] amounted to 63 nM.

`BP(=O)(OP(=O)(O)OP(=O)(O)OC[C@H]1O[C@@H](n2ccc(=O)[nH]c2=O)[C@H](O)[C@@H]1O)OP(=O)(O)OP(=O)(O)OC[C@H]1O[C@@H](n2ccc(=O)[nH]c2=O)[C@H](O)[C@@H]1O.CCCCN(CCCC)CCCC.CCCCN(CCCC)CCCC.CCCCN(CCCC)CCCC.CCCCN(CCCC)CCCC.CCCCN(CCCC)CCCC`: the EC50 at P2Y purinoceptor 1 [2] is 800 nM; at P2Y purinoceptor 2 (read-out: EC50) it was greater than 7000 nM.

Regarding `Nc1ncnc2c1ncn2[C@@H]1O[C@H](COP(=O)(O)OP(=O)(O)OP(=O)(O)OC[C@H]2O[C@@H](n3cnc4c(N)ncnc43)[C@H](O)[C@@H]2O)[C@@H](O)[C@H]1O`, on P2Y purinoceptor 1 [1], the EC50 stood at 60 nM.

Consider `CSc1nc(N)c2ncn([C@@H]3O[C@H](COP(=O)(O)OP(=O)(O)O)[C@@H](O)[C@H]3O)c2n1`, for which the half-maximal effective concentration (EC50) on P2Y purinoceptor 1 [1] was found to be 100 nM.

Consider `Nc1ncnc2c1ncn2[C@@H]1O[C@H](COP(=O)(O)OP(=O)(O)OP(=O)(O)OP(=O)(O)OP(=O)(O)OC[C@H]2O[C@@H](n3cnc4c(N)ncnc43)[C@H](O)[C@@H]2O)[C@@H](O)[C@H]1O`, for which the EC50 at P2Y purinoceptor 1 [1] was no less than 5000 nM.

`O=c1ccn([C@@H]2O[C@H](COP(=O)(O)OP(=O)(O)OP(=O)(O)O)[C@@H](O)[C@H]2O)c(=O)[nH]1` [URIDINE TRIPHOSPHATE]: the concentration for a half-maximal effect (EC50) at P2Y purinoceptor 2 (read-out: EC50) worked out at 130 nM.

These data come from ChEMBL document CHEMBL1138990, “Diadenosine and diuridine poly(borano)phosphate analogues: synthesis, chemical and enzymatic stability, and activity at P2Y1 and P2Y2 receptors” (J Med Chem, 2006).
